From PubChem
KCNQ1 act: potentiates or activates the human KCNQ1 potassium channel. P51787. CHO-K1 KCNQ1, thallium flux FluxOR fluorescence; hits give high values. B-score at 10 µM. actives 0.35% (n = 310,000);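 active = fluorescence ratio B-score, a plate-corrected score, at least three library SD, with initial intensity B-score within 5 SD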
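Doses: Single concentration per compound, DMSO matched to controls | Test system: KCNQ1-transfected CHO-K1 cells | Timing: 90 min dye loading and 20 min compound exposure, both at room temperature | Measured by: Kinetic FluxOR thallium fluorescence, 10-s 1-Hz baseline, 110-s post-stimulus read | Medium: Assay buffer with matched DMSO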
hERG protect: shields human hERG channel from block by proarrhythmic agents; Q12809; CHO-hERG, FluxOR thallium flux, dofetilide IC70 present; activation (rescue from dofetilide block), less the hit threshold, % at 10 µM; actives 0.51% (n = 310,000);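 active = activation above the mean of controls blocked by dofetilide plus 5 SD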;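 also: thallium influx through hERG after potassium depolarization seen as dye fluorescence rise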
Target sequence (Q12809 whole entry, looked up): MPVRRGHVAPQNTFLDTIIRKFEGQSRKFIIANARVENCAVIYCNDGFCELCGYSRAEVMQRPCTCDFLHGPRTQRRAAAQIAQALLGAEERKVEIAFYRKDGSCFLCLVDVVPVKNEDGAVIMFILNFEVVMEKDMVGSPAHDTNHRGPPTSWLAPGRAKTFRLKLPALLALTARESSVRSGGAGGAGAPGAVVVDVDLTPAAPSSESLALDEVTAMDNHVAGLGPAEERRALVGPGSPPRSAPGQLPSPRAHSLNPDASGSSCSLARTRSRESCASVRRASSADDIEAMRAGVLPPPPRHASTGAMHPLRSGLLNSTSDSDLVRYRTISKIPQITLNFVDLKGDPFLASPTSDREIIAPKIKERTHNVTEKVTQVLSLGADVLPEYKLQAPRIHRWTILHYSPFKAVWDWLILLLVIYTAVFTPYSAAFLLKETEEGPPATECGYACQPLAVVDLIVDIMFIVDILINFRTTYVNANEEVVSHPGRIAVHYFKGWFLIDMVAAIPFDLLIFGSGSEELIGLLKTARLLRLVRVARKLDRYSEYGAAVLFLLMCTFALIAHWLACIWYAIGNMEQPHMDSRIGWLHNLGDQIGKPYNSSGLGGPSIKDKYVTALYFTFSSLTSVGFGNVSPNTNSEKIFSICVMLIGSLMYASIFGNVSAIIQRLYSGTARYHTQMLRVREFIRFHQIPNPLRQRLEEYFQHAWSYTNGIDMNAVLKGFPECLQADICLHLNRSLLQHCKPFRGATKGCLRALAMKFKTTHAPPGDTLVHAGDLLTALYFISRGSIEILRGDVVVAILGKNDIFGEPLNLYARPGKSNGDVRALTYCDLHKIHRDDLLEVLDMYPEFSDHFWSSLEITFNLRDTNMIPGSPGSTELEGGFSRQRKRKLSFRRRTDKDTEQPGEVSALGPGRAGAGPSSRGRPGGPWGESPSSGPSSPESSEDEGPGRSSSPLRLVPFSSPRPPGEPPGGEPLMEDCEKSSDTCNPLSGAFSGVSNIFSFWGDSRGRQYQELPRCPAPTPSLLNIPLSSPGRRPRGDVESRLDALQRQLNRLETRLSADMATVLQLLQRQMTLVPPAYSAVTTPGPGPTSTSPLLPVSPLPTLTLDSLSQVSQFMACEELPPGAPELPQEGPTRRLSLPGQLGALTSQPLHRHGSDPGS
KCNK3 block: human KCNK3 channel inhibition, primary screen | O14649 | CHO-KCNK3 thallium flux, FluxOR fluorescence; hits give low values | B-score at 10 µM | actives 0.84% (n = 340,000);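 active = B-score under library mean minus 4 SD, starting fluorescence ratio at most library mean plus 5 SD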;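 also: more negative B-score means stronger inhibition of thallium flux through KCNK3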
KCNQ1 inh: human KCNQ1 channel inhibition; P51787; CHO-K1 KCNQ1, FluxOR thallium flux fluorescence; hits give high values; B-score at 10 µM; actives 1.3% (n = 310,000); AID 2642;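 active = compounds whose thallium flux B-score, printed positive for inhibition, exceeds three library SD while starting fluorescence stays within three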;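 also: channel opened by potassium depolarization with thallium stimulus after 20 min compound exposure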
KCNK9 block: human KCNK9 channel inhibition | HEK293 KCNK9, FluxOR thallium flux fluorescence; hits give low values | actives 1.2% (n = 310,000) | Q9NPC2 | B-score at 10 µM;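 active = ratio B-score over 3 SD below the library mean, with starting fluorescence within 5 SD of its mean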;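 also: negative B-score means less thallium flux so channel inhibition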
Kir21 inh: blocks the mouse Kir2.1 inward-rectifier potassium channel; HEK293-Kir2.1, FluxOR thallium flux fluorescence; hits give low values; B-score at 10 µM; actives 0.85% (n = 310,000); AID 1672;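 active = fluorescence ratio B-score at or below minus 3 SD of library scores, with starting-brightness B-score within 2 SD, cut at about -4.2 in these data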;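 also: channel flux triggered by added potassium and thallium sulfate stimulus; B-score of peak minus minimum fluorescence over baseline after thallium stimulus; more negative B-score means stronger Kir2.1 block with less thallium influx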
KCNK9 block conf: confirmation of human KCNK9 potassium channel inhibitors; shares compounds with KCNK9 block; HEK293 KCNK9 cells, FluxOR thallium flux fluorescence; inhibition, % at 10 µM; actives 43% (n = 4,900);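 active = thallium signal inhibited by more than 5 SD of the compound-free buffer control wells, on both duplicate plates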
Kir2-1 spec: mouse Kir2.1 off-target activity of KCNK9 modulators; shares compounds with KCNK9 block; Kir2.1 cells, FluxOR thallium flux fluorescence; inhibition, % at 10 µM; actives 4% (n = 4,900);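 active = thallium signal drop more than 5 SD beyond the mean of the no-compound control wells, seen in both duplicate plates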;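 also: signal is fluorescence rise after thallium addition divided by baseline fluorescence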
HEK293 Tl ctr: non-induced cell nonspecific activity of KCNK9 modulators. inhibition, % at 10 µM. non-induced KCNK9-HEK293, FluxOR thallium flux. actives 40% (n = 4,900). AID 492997. shares compounds with KCNK9 block;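 active = thallium signal drop beyond 5 SD of the untreated control mean, on both duplicate plates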
Of the large screens only hits and unclear results are named; the others gave an inactive call (follow-up assays come after a bar, where shown). Compounds with a hit are over-represented: about 3.7% of the library has one in this group of screens.

CCN(Cc1ccccc1)C(c1cccs1)c1nnnn1C1CCCCC1 (stereo unspecified)	KCNK9 block -12 | KCNK9 block conf 56% | Kir2-1 spec inactive | HEK293 Tl ctr 34%
CCOC(=O)/C(=N\Nc1ccc(Br)cc1)N1CC(C)OC(C)C1 (stereo unspecified)	KCNK9 block -18 | KCNK9 block conf 75% | Kir2-1 spec inactive | HEK293 Tl ctr 44%
O=C(N/N=C/c1cn(-c2ccccc2)nc1-c1cccs1)c1ccccc1F	KCNK3 block -9.1, KCNQ1 inh 6, KCNK9 block -13 | KCNK9 block conf 56% | Kir2-1 spec inactive | HEK293 Tl ctr 30%
S=C(Nc1cc(Cl)ccc1Oc1ccccc1)N1CCN(c2ccccn2)CC1	none
CCC(C)(C)n1nnnc1C(c1ccncc1)N1CCN(c2cccc(OC)c2)CC1 (stereo unspecified)	none
Cc1nc(C(C)NC(=O)c2cc(COc3ccc(C)c(C)c3)on2)c(C)s1 (stereo unspecified)	none | KCNK9 block conf inactive | Kir2-1 spec inactive | HEK293 Tl ctr inactive
CCCCn1c(SCc2cccc([N+](=O)[O-])c2)nc2ccsc2c1=O	KCNQ1 inh 6, KCNK9 block -16 | KCNK9 block conf 80% | Kir2-1 spec inactive | HEK293 Tl ctr 38%
Cc1ccc(C(=O)N2CC(=O)Nc3ccc(F)cc3C2c2ccccc2)cc1 (stereo unspecified)	none
Cc1ccc(NC(=O)COC(=O)CCc2ccccc2)cc1S(=O)(=O)N1CCOCC1	none (no result: KCNQ1 act, hERG protect, KCNQ1 inh, KCNK9 block, Kir21 inh)
CC(Sc1n[nH]c(-c2ccccc2)n1)C(=O)c1c(N)n(C)c(=O)n(C)c1=O (stereo unspecified)	none
CN1CCN(CC(O)COc2ccc(Cl)cc2)CC1 (stereo unspecified)	none
CCC(O)c1c(-c2ccccc2)nn(C)c1Cl (stereo unspecified)	none
O=C(C=Cc1ccc2c(c1)OCO2)c1ccccc1	none (no result: KCNQ1 act, hERG protect, KCNQ1 inh, KCNK9 block, Kir21 inh)
CC(C)(C)c1cc(-c2ccco2)c(C#N)c(SCC#N)n1	KCNK9 block -9.65 | KCNK9 block conf inactive | Kir2-1 spec inactive | HEK293 Tl ctr 31.0%
c1ccc(COc2cccc(CN3CCc4ccccc4C3)c2)cc1	none
C=CCn1c(C)cc(C(=O)CSc2nnc(-c3cccc(S(=O)(=O)N(CC)CC)c3)o2)c1C	none | KCNK9 block conf inactive | Kir2-1 spec inactive | HEK293 Tl ctr inactive
Cc1ccc(C(=O)Nc2ccccc2C(=O)O)cc1S(=O)(=O)Nc1ccc(Br)cc1	KCNQ1 inh 6 | KCNK9 block conf inactive | Kir2-1 spec inactive | HEK293 Tl ctr inactive
Cc1cc(C(=O)N/N=C/c2ccc(-c3cccc(Cl)c3)o2)n[nH]1	KCNK9 block -14 | KCNK9 block conf 34% | Kir2-1 spec inactive | HEK293 Tl ctr 32%
CS(=O)(=O)N1CCN(C(=O)Cc2ccccc2Cl)CC1	none
Cc1cccc(NC(=O)C2Cc3ccccc3O/C2=N\O)c1 (stereo unspecified)	none
CC(C)(CCl)C(=O)Nc1ccnc(-c2ccncc2)n1	none
COCCn1c(SCc2cccc([N+](=O)[O-])c2)nc2ccccc2c1=O	KCNK9 block -8.8 | KCNK9 block conf 64% | Kir2-1 spec inactive | HEK293 Tl ctr 30%
COc1cccc(/C=N/Nc2ccc(S(=O)(=O)O)cc2)c1O	none
CC(C)(C)C(=O)[C@H]1[C@H](c2ccccc2)[C@@]2(N=C(c3ccccc3)OC2=O)C2c3ccccc3C=NN21 (stereo partly specified)	KCNK9 block -9.7 | KCNK9 block conf 29% | Kir2-1 spec inactive | HEK293 Tl ctr inactive
CCc1noc(C)c1C(=O)NCCc1ccc(Cl)cc1	none
COc1ccc(CCN2CC(C(=O)N(C)C3CCOCC3)CCC2=O)cc1 (stereo unspecified)	none
C/C(CCC(C)C)=N\NS(=O)(=O)c1ccc(C)c([N+](=O)[O-])c1	KCNK9 block -8.94 | KCNK9 block conf 63.5% | Kir2-1 spec inactive | HEK293 Tl ctr 41.0%
O=C(NC(=O)N1CCCCCC1)c1ccc(Cl)cc1	none
CSc1ccc(/C=N/N2CCN(Cc3ccc(C)cc3C)CC2)cc1	none | KCNK9 block conf inactive | Kir2-1 spec inactive | HEK293 Tl ctr inactive
CC1SCC(NC(=O)c2ccc(Cl)cc2)CS1 (stereo unspecified)	KCNK9 block -14 | KCNK9 block conf inactive | Kir2-1 spec inactive | HEK293 Tl ctr 24%
COc1ccc(-c2csc3nc[nH]c(=O)c23)cc1OC	none
CCC1=NN(C(=O)COc2ccccc2)C(O)(c2ccc(Br)cc2)C1 (stereo unspecified)	KCNK9 block -17 | KCNK9 block conf 52% | Kir2-1 spec inactive | HEK293 Tl ctr 35%
COc1ccc(O)c(C(=O)c2cc(C(=O)NCCc3ccccc3)c(=O)n(CCc3ccccc3)c2)c1	none | KCNK9 block conf inactive | Kir2-1 spec inactive | HEK293 Tl ctr inactive
CSc1ccc(/C=N/NC(=O)CN2CCN(Cc3ccc(C)cc3)CC2)cc1	none
O=C1CN(C(=O)COC(=O)CCS(=O)(=O)c2ccccc2Cl)c2ccccc2N1	none (no result: KCNQ1 act, hERG protect, KCNQ1 inh, KCNK9 block, Kir21 inh)
O=C(CCS(=O)(=O)c1ccc(Br)cc1)NCc1ccc(F)cc1	none
CC(NS(=O)(=O)c1cccc(C(=O)NCc2ccncc2)c1)c1ccccc1 (stereo unspecified)	none (no result: KCNQ1 act, hERG protect, KCNQ1 inh, KCNK9 block, Kir21 inh)
CO/N=C(\c1nonc1N)N1CCN(c2ccc(Cl)cc2[N+](=O)[O-])CC1	KCNK9 block -8.27 | KCNK9 block conf 31.5% | Kir2-1 spec inactive | HEK293 Tl ctr 39.0%
O=C(c1cccc(C(F)(F)F)c1)C1CCCN(Cc2cccn2-c2ncccn2)C1 (stereo unspecified)	none | KCNK9 block conf inactive | Kir2-1 spec inactive | HEK293 Tl ctr inactive
COC(=O)c1ccccc1NC(=O)CN1CCN(c2ccccn2)CC1	none
CCOCCCNCc1ccc(OCCC(C)C)c(OC)c1	none
CCOC(=O)c1c(C)[nH]c(C(=O)Nc2cc(OCC)c(N3CCOCC3)cc2OCC)c1C	none (no result: KCNQ1 act, hERG protect, KCNQ1 inh, KCNK9 block, Kir21 inh)
CC(/C=C1\SC(=S)N(C(C(=O)O)c2ccccc2)C1=O)=C\c1ccccc1 (stereo unspecified)	none | KCNK9 block conf inactive | Kir2-1 spec inactive | HEK293 Tl ctr inactive
Cc1ccccc1C(=NC(=O)c1ccccc1)c1ccccc1	KCNK9 block -9.99 | KCNK9 block conf 47.0% | Kir2-1 spec inactive | HEK293 Tl ctr 45.5%
